The nature of test [1]: reducers of endogenous Her2 protein level, primary screen, SKBR3 breast tumor cells, AlphaScreen, ATP viability (AID 461;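 active means Her2 level under about 52% in both replicate screens, with viability over 70% of control, limit read from the data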;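 on Her2 level: lower value means less Her2 protein in the cells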;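 on viability: percent of carrier control wells set as 100% viability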). The following applies: 18-24 h, measured here: SKBR3 viability, ATP luminescence, at 10 µM. (In general: Alpha assays give light when donor and acceptor beads are brought close together.)
Test [2] concerns the target Receptor tyrosine-protein kinase erbB-2 (Homo sapiens) (UniProt P04626). The test is described as above. The following applies: 18-24 h, at 10 µM, stronger effect = lower value.
A short description of test [3]: SK-BR-3 cell growth inhibitors, pilot screen, 24 h, human (AID 572).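 Further: compound exposure lasted between 18 and 24 h rather than exactly 24 h; 100% = carrier-treated control wells.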 The following applies: SK-BR-3 viability, CellTiter-Glo luminescence, at 10 µM, stronger effect = lower value. In general terms: In ATP-based viability assays light output follows the ATP content of the culture.
The nature of test [4]: HUVEC growth inhibition – cell-based, human, primary screen (AID 575;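 active means viability at or below 30% in both replicate assays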;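 further: 100% = median of untreated cell wells with 0.1% DMSO on each plate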). The following applies: HUVEC proliferation, CellTiter-Glo luminescence, 72 h; at 10 µM; stronger effect = lower value. In short, it runs like this: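 System – primary HUVEC, no more than 12 passages · Medium – Low-serum (2% FBS) EBM, supplemented · Times – 72 h exposure, 37 °C, 5% CO2, 30 min RT equilibration · Measured by – luminescent ATP assay · Read-out – % viability relative to median vehicle-well signal on each plate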

Test [5] can be described thus: growth inhibitors of H69AR lung tumor, primary screen, human, duplicate replicates (AID 580;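 active means viability at or under a set limit in both replicates, limit being median viability minus 3 SD, cut at about 48% in these data, passing the limit was not always enough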;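 further: 100% = mean luminescence of untreated wells and 0% = no signal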). The following applies: H69AR lung tumor cells viability, ATP luminescence, 72 h; at 10 µM; stronger effect = lower value.
Test [6] is described as follows: reversal of MRP1-mediated doxorubicin resistance, pilot screen, H69AR cells, doxorubicin co-treatment (AID 601;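 active means viability loss from added drug above about 55%, and viability with drug at most 40%, in both replicates, limit read from the data, passing the limit was not always enough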). The following applies: CellTiter-Glo, 72 h, at 10 µM; for differential viability (reversal): stronger effect = higher value.
The nature of test [7]: 384-well plate pilot, post-Golgi transport modulator project, inhibition of yeast transport mutant growth (AID 636; in the data active means inhibition above about 31%). The following applies: absorbance 615 nm, about 18 h, stronger effect = higher value.
Test [8] is described as follows: growth suppression of yeast trafficking mutant, preliminary HTS, modulators of trafficking downstream of Golgi apparatus project, 1536-format plate, OD 615 nm (AID 637; in the data active means inhibition above about 30%). The following applies: yeast transport mutant growth, absorbance 615 nm, 18 h; stronger effect = higher value.
Setting [9] is: H69AR cells + 2 uM doxorubicin, measured here: viability with 2 uM doxorubicin, stronger effect = lower value.
Where [10] appears, read: H69AR cells, compound alone cytotoxicity.

The source made the active and inactive calls.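 How the source made its calls, unless noted: active means viability at or below 10% of carrier control in both of two separate runs; inconclusive means viability at or below 10% in only one of the two runs; inactive means the rest.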

Sequence of Receptor tyrosine-protein kinase erbB-2 (Homo sapiens) (P04626 whole entry, looked up): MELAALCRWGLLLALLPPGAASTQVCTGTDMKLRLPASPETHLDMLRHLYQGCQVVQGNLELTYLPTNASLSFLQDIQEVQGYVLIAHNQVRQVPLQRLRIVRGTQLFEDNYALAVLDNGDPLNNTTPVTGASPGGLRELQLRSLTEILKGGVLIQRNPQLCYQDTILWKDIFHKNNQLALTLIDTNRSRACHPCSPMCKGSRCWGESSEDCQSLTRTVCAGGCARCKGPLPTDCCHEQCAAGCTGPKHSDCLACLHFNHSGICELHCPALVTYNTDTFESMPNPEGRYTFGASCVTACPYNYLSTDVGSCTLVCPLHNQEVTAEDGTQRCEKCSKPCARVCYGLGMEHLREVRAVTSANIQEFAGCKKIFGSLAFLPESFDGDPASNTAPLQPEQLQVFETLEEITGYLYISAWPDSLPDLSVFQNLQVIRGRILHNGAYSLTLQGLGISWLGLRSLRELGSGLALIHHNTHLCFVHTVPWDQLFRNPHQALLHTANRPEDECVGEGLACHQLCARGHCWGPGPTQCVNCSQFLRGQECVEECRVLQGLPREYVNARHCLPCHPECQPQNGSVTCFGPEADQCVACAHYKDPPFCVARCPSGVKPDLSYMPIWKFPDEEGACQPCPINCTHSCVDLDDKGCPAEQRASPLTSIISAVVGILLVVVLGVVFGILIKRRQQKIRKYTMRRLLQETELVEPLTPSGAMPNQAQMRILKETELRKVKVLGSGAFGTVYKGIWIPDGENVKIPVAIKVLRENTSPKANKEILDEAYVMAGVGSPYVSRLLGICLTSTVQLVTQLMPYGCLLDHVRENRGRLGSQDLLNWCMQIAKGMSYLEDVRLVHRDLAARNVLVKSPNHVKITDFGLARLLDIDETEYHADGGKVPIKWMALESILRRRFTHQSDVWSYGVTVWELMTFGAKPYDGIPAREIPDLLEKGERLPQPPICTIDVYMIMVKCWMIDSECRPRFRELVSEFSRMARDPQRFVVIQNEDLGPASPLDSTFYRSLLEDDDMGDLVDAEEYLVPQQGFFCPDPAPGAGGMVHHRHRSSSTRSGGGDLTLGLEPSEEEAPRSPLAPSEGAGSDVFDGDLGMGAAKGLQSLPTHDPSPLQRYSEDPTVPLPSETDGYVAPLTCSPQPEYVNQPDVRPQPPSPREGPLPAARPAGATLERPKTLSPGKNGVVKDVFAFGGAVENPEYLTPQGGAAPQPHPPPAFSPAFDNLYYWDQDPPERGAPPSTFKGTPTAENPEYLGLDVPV

As a reminder, the viability is a read-out of living cells in per cent, often relative to untreated cells. As a reminder, the inhibition is the relative decrease from the control value, in per cent. With `CCOc1ccccc1C1CC(=O)NC(SCC)=C1C#N` (stereo not given), the viability is 85.5% in test [1]; 85.5% (inactive) in test [3]; 109% (inactive) in test [4]; 97% (inactive) in test [5]; 89.6% in test [6] (setting [9]); 97% in test [6] (setting [10]). In test [2], the Her2 level was 89% (inactive). The differential viability (reversal) in test [6] (H69AR cells + 2 uM doxorubicin) was 7.42% (inactive). Also, the inhibition in test [7] was -6.08% (inactive); in test [8], -2.17% (inactive).

Consider `CCCC(=O)Nc1ccc(NC(=O)C2CC2)cn1`, for which the viability is 108% in test [1]; 108% (inactive) in test [3]; 105% (inactive) in test [4]; 102% (inactive) in test [5]; 95.4% in test [6] (setting [9]); 102% in test [6] (setting [10]). In test [2], the Her2 level was 112% (inactive). In addition, in test [6] (H69AR cells + 2 uM doxorubicin), the differential viability (reversal) was 6.95% (inactive). Moreover, the inhibition in test [7] is -1.73% (inactive); in test [8] it was 5% (inactive).

`N#CCCNCC1(c2ccccc2)CCCC1`: the viability in test [1] is 96%; in test [3] it was 96% (inactive); in test [4] it was 106% (inactive); in test [5] it was 102% (inactive); in test [6] (setting [9]), 89.4%; in test [6] (setting [10]), 102%. In addition, the Her2 level in test [2] was 94% (inactive). Moreover, the differential viability (reversal) in test [6] (H69AR cells + 2 uM doxorubicin) is 12.9% (inactive). Further, the inhibition is 2.97% (inactive) in test [7] and -4.13% (inactive) in test [8].

As for `O=C(COC(=O)c1cncc(Br)c1)NCCC1=CCCCC1`, the viability is 93.5% in test [1]; 93.5% (inactive) in test [3]; 101% (inactive) in test [4]; 97.5% (inactive) in test [5]; 88.4% in test [6] (setting [9]); 97.5% in test [6] (setting [10]). In addition, the Her2 level in test [2] was 93% (inactive). Also, in test [6] (H69AR cells + 2 uM doxorubicin), the differential viability (reversal) was 9.04% (inactive). Also, the inhibition in test [7] was -1.28% (inactive); in test [8] it was -1.33% (inactive).

Turning to `CCOc1ccccc1-c1nc(-c2ccc(NC(=O)Cc3ccccc3OC)cc2)no1`, the viability was 90.5% in test [1]; 90.5% (inactive) in test [3]; 75.3% (inactive) in test [4]; 88.6% (inactive) in test [5]; 83.3% in test [6] (setting [9]); 88.6% in test [6] (setting [10]). In addition, the Her2 level in test [2] is 114% (inactive). The differential viability (reversal) in test [6] (H69AR cells + 2 uM doxorubicin) was 5.33% (inactive). For the same compound, the inhibition was 0.93% (inactive) in test [7] and -5.81% (inactive) in test [8].

For the compound `O=C(NCc1ccco1)C(c1ccco1)N(C(=O)Cn1nnc2ccccc21)c1ccc2c(c1)CCC2` (stereo not given), the viability in test [1] was 95.5%; in test [3], 95.5% (inactive); in test [4] it was 89.7% (inactive); in test [5], 99.8% (inactive); in test [6] (setting [9]), 91.2%; in test [6] (setting [10]), 99.8%. Moreover, the Her2 level in test [2] is 92.5% (inactive). Further, the differential viability (reversal) in test [6] (H69AR cells + 2 uM doxorubicin) is 8.6% (inactive). Besides, the values for the inhibition in test [7] and in test [8] were -2.8% (inactive) and -5.97% (inactive), respectively.

For `Cc1ccc(S(=O)(=O)NCC(=O)N(CC(=O)NC2CCCCC2)Cc2ccco2)cc1`, the viability in test [1] was 135%; in test [3], 135% (inactive); in test [4] it was 91% (inactive); in test [5], 93.9% (inactive); in test [6] (setting [9]) it was 91.3%; in test [6] (setting [10]) it was 93.9%. The Her2 level in test [2] is 100% (inactive). Besides, the differential viability (reversal) in test [6] (H69AR cells + 2 uM doxorubicin) was 2.62% (inactive). The inhibition is -5.87% (inactive) in test [7] and 4.76% (inactive) in test [8].

As for `Cc1ccc(-n2cnnn2)c2cccnc12`, the viability in test [1] was 95.5%; in test [3] it was 95.5% (inactive); in test [4] it was 72.1% (inactive); in test [5] it was 101% (inactive); in test [6] (setting [9]), 93.5%; in test [6] (setting [10]), 101%. Also, in test [2], the Her2 level is 92% (inactive). Moreover, in test [6] (H69AR cells + 2 uM doxorubicin), the differential viability (reversal) was 7.82% (inactive). Besides, the inhibition in test [7] is -5.53% (inactive); in test [8] it was 4.83% (inactive).

As for `O=C1CC(c2ccc(F)c(Br)c2)C2=C(CCCC2=O)N1` (stereo not given), the viability is 102% in test [1]; 102% (inactive) in test [3]; 84.6% (inactive) in test [4]; 102% (inactive) in test [5]; 96.1% in test [6] (setting [9]); 102% in test [6] (setting [10]). In addition, in test [2], the Her2 level is 85.5% (inactive). The differential viability (reversal) in test [6] (H69AR cells + 2 uM doxorubicin) was 5.7% (inactive). In addition, the inhibition in test [7] is -3.95% (inactive); in test [8], -4.67% (inactive).

Regarding `O=C1CC(N2CCOCC2)C(=O)N1c1ccc2c(c1)OCO2` (stereo not given), the viability in test [1] is 102%; in test [3], 102% (inactive); in test [4] it was 92% (inactive); in test [5] it was 104% (inactive); in test [6] (setting [9]), 108%; in test [6] (setting [10]), 104%. Moreover, the Her2 level in test [2] is 92.5% (inactive). Also, in test [6] (H69AR cells + 2 uM doxorubicin), the differential viability (reversal) is -4.17% (inactive). The inhibition in test [7] is -2.11% (inactive); in test [8] it was 0.32% (inactive).

With `COc1ccc(OC)c(NC(=O)CCN2CCN(c3ccccc3F)CC2)c1`, the viability in test [1] was 94.5%; in test [3], 94.5% (inactive); in test [4] it was 90.8% (inactive); in test [5] it was 97.8% (inactive); in test [6] (setting [9]), 84.7%; in test [6] (setting [10]), 97.8%. Also, in test [2], the Her2 level is 106% (inactive). For the same compound, in test [6] (H69AR cells + 2 uM doxorubicin), the differential viability (reversal) was 13.1% (inactive). The inhibition is -4.93% (inactive) in test [7] and -8.39% (inactive) in test [8].

`COc1ccc(NC(=O)CN2CCN(S(=O)(=O)c3ccc(Cl)cc3)CC2)cc1`: the viability in test [1] was 92%; in test [3], 92% (inactive); in test [4] it was 88% (inactive); in test [5], 81.8% (inactive); in test [6] (setting [9]) it was 93.1%; in test [6] (setting [10]), 81.8%. The Her2 level in test [2] is 76% (inactive). The differential viability (reversal) in test [6] (H69AR cells + 2 uM doxorubicin) is -11.3% (inactive). The inhibition in test [7] is -6.18% (inactive); in test [8] it was -11% (inactive).

Regarding `CCOC(=O)c1c(C)c(C(=O)NCC2CCCO2)c(C)n1C` (stereo not given), the viability in test [1] was 100%; in test [3] it was 100% (inactive); in test [4] it was 83.5% (inactive); in test [5], 92.2% (inactive); in test [6] (setting [9]) it was 80.3%; in test [6] (setting [10]), 92.2%. Further, in test [2], the Her2 level is 82.5% (inactive). In addition, in test [6] (H69AR cells + 2 uM doxorubicin), the differential viability (reversal) is 11.9% (inactive). The results for the inhibition in test [7] and in test [8] were -1.71% (inactive) and 1.59% (inactive), respectively.

As for `COc1ccc(CCn2c(C)cc(C(=O)CSc3nnnn3C)c2C)cc1`, the viability in test [1] is 99.5%; in test [3], 99.5% (inactive); in test [4] it was 81.7% (inactive); in test [5] it was 101% (inactive); in test [6] (setting [9]), 104%; in test [6] (setting [10]) it was 101%. Besides, the Her2 level in test [2] is 144% (inactive). Besides, the differential viability (reversal) in test [6] (H69AR cells + 2 uM doxorubicin) is -3.11% (inactive). Also, the inhibition in test [7] is -0.13% (inactive); in test [8] it was -1.83% (inactive).

The record behind these values is PubChem BioAssay.
